According to ChEMBL document CHEMBL4373713, “Effect of 1-Deoxynojirimycin Isolated from Mulberry Leaves on Glucose Metabolism and Gut Microbiota in a Streptozotocin-Induced Diabetic Mouse Model” (J Nat Prod, 2019):
The source made the active and inactive calls.

Assays:
[1] = test system: Mus musculus; test: Antidiabetic activity in STZ-induced Kunming mouse model of diabetes assessed as increase in hepatic glycogen level at 31.25 to 125 m/kg, po administered QD administered via gavage for 4 weeks; type: functional, organism-based
Summary of the method: (§1)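 Diabetic mice (high-fat diet plus STZ 35 mg/kg i.p.) were dosed by gavage once daily for 28 days at 31.25–125 mg/kg. After an overnight fast at endpoint, liver and plasma were collected. ALT, hepatic glycogen and pyruvic acid were measured with commercial kits.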

[2] = test system: Mus musculus; test: Antidiabetic activity in STZ-induced Kunming mouse model of diabetes assessed as down regulation of PCB expression level in liver at 62.5 to 125 m/kg, po administered QD administered via gavage for 4 weeks by Western blot analysis; type: functional, organism-based
Summary of the method: (§2)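 Livers from diabetic mice after 28 days of daily gavage (31.25–125 mg/kg) were homogenized and spun at 14 000g, 4 °C. Proteins were run on 10% SDS-PAGE and transferred to PVDF, then blocked in 5% milk for 1 h. Primary antibodies (GK, PK, PFK, PCB, PEPCK, FBPase, G-6-Pase, p-IR Tyr999, p-IRS-1 Ser307) were applied for 1 h at 25 °C, followed by HRP anti-rabbit IgG and ECL detection. Mean ± SD, Duncan's test.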

[3] = test system: Mus musculus; test: Antidiabetic activity in STZ-induced Kunming mouse model of diabetes assessed as increase in LPL mRNA level at 31.25 to 125 m/kg, po administered QD administered via gavage for 4 weeks by RT-PCR analysis; type: functional, organism-based
Summary of the method: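 Liver RNA was Trizol-extracted and reverse-transcribed. qPCR ran 95 °C 10 min, then 45 cycles of 95 °C 15 s, 55 °C 20 s and 72 °C 30 s. LPL was normalized to β-actin and quantified by 2−ΔΔCt. Samples came from STZ/high-fat-diet diabetic mice gavaged daily for 28 days at 31.25–125 mg/kg.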

[4] = test system: Mus musculus; test: Antidiabetic activity in STZ-induced Kunming mouse model of diabetes assessed as reduction in TG level at 31.25 to 125 m/kg, po administered QD administered via gavage for 4 weeks; type: functional, organism-based
Summary of the method: (§3)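 STZ/high-fat-diet diabetic Kunming mice (n=10/group) were gavaged daily for 28 days at 31.25–125 mg/kg. After an overnight fast, orbital-sinus blood was taken and plasma was spun at 1000g, 4 °C. TC, TG and HDL-C were measured by kit. LDL-C was calculated by Friedewald: TC − (HDL-C + TG/2.2), with TG below 4.5 mmol/L. Data are mean ± SD, Duncan's test.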

[5] = test system: Mus musculus; test: Antidiabetic activity in STZ-induced Kunming mouse model of diabetes assessed as increase in HDL-C level at 31.25 to 125 m/kg, po administered QD administered via gavage for 4 weeks; type: functional, organism-based; summary of the method: as §3
[6] = test system: Mus musculus; test: Antidiabetic activity in STZ-induced Kunming mouse model of diabetes assessed as decrease in Klebsiella level in feces at 62.5 to 125 mg/kg, po administered QD administered via gavage for 4 weeks by 16S rDNA based DNA sequencing analysis; type: functional, organism-based
[7] = test system: Mus musculus; test: Antidiabetic activity in STZ-induced Kunming mouse model of diabetes assessed as down regulation of glucose-6-phosphatase expression level in liver at 62.5 to 125 m/kg, po administered QD administered via gavage for 4 weeks by Western blot analysis; type: functional, organism-based; summary of the method: as §2
[8] = test system: Mus musculus; test: Antidiabetic activity in STZ-induced diabetic Kunming mouse assessed as increase in body weight gain at 62.5 to 125 mg/kg, po QD administered via gavage for 4 weeks and measured every 3 days for 28 day
[9] = test system: Mus musculus; test: Antidiabetic activity in STZ-induced Kunming mouse model of diabetes assessed as decrease in Weis-sella level in feces at 31.25 to 125 mg/kg, po administered QD administered via gavage for 4 weeks by 16S rDNA based DNA sequencing analysis; type: functional, organism-based
[10] = test system: Mus musculus; test: Antidiabetic activity in STZ-induced Kunming mouse model of diabetes assessed as decrease in pyruvic acid level at 31.25 to 125 m/kg, po administered QD administered via gavage for 4 weeks; type: functional, organism-based; summary of the method: as §1
[11] = test system: Mus musculus; test: Antidiabetic activity in po dosed STZ-induced Kunming mouse model of diabetes assessed as increase in Bacteroidetes level in feces administered QD administered via gavage for 4 weeks by 16S rDNA based Illumina sequencing method; type: functional, organism-based
[12] = test system: Mus musculus; test: Antidiabetic activity in po dosed STZ-induced Kunming mouse model of diabetes assessed as increase in IR phosphorylation at (Tyr 999 residues) expression in liver administered QD administered via gavage for 4 weeks by Western blot analysis; type: functional, organism-based; summary of the method: as §2
[13] = test system: Mus musculus; test: Antidiabetic activity in STZ-induced Kunming mouse model of diabetes assessed as decrease in Rumino-coccaceae UCG-014 level in feces at 31.25 to 125 mg/kg, po administered QD administered via gavage for 4 weeks by 16S rDNA based Illumina sequencing method; type: functional, organism-based
[14] = test system: Mus musculus; test: Antidiabetic activity in STZ-induced Kunming mouse model of diabetes assessed as reduction in serum glucose level 125 mg/kg, po administered QD administered via gavage for 4 weeks and measured 4 weeks during compound dosing; type: functional, organism-based
Summary of the method: (§4)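 Fasting serum glucose was taken from the tail tip on days 0, 7, 14, 21 and 28 in STZ (35 mg/kg i.p.)/high-fat-diet Kunming mice. Mice were gavaged once daily at 31.25, 62.5 or 125 mg/kg in 0.5 mL, n=10 per group.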

[15] = test system: Mus musculus; test: Antidiabetic activity in STZ-induced Kunming mouse model of diabetes assessed as decrease in Ruminococcus level in feces at 31.25 to 125 mg/kg, po administered QD administered via gavage for 4 weeks by 16S rDNA based DNA sequencing analysis; type: functional, organism-based
[16] = test system: Mus musculus; test: Antidiabetic activity in po dosed STZ-induced Kunming mouse model of diabetes assessed as reduction in fasting serum glucose level administered QD administered via gavage for 4 weeks and measured 2 weeks during compound dosing; type: functional, organism-based; summary of the method: as §4
[17] = test system: Mus musculus; test: Antidiabetic activity in STZ-induced Kunming mouse model of diabetes assessed as down regulation of PEPCK expression level in liver at 62.5 to 125 m/kg, po administered QD administered via gavage for 4 weeks by Western blot analysis; type: functional, organism-based; summary of the method: as §2
[18] = test system: Mus musculus; test: Antidiabetic activity in STZ-induced Kunming mouse model of diabetes assessed as decrease in Bacteroidales S24-7 level in feces at 62.5 to 125 mg/kg, po administered QD administered via gavage for 4 weeks by 16S rDNA based DNA sequencing analysis; type: functional, organism-based
[19] = test system: Mus musculus; test: Antidiabetic activity in po dosed STZ-induced Kunming mouse model of diabetes assessed as decrease in IRS-1 (Ser 307 residues) expression in liver administered QD administered via gavage for 4 weeks by Western blot analysis; type: functional, organism-based; summary of the method: as §2
[20] = test system: Mus musculus; test: Antidiabetic activity in STZ-induced Kunming mouse model of diabetes assessed as increase in Lachnospiraceae level in feces at 31.25 to 125 mg/kg, po administered QD administered via gavage for 4 weeks by 16S rDNA based DNA sequencing analysis; type: functional, organism-based

Measured: Activity

OC[C@H]1NC[C@H](O)[C@@H](O)[C@@H]1O
active: [1] | [2] | [3] | [4] | [5] | [6] | [7] | [8] | [9] | [10] | [11] Dose-dependent effect | [12] Dose-dependent effect | [13] | [14] | [15] | [16] Dose-dependent effect | [17] | [18] | [19] Dose-dependent effect | [20]
